# Only some compounds are listed: those with a hit (about 2.7% of all), similar ones and a draw of the others.
# BB579 growth dn: reduces growth of yeast BB579 in restrictive medium; S. cerevisiae BB579 growth, OD615, 48 h; inhibition, % at 10 µM; hit rate 0.51% among 140,000;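 active means inhibition above a set limit, 3 SD over the mean compound inhibition, cut at about 44% in these data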
#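 Test system: Saccharomyces cerevisiae DeaD strain BB579, replicative lifespan model yeast | Buffer or medium: Restrictive CSMM-D medium | Doses: One dose, 10 µM compound with 0.25% DMSO | Incubation: 48 h exposure, 30 °C | Detection: Culture absorbance at 615 nm | Control set: Amphotericin B at 10 µg/mL as positive control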
# RAM inhibit: blocks the yeast RAM network; S. cerevisiae dse1pr::URA3 reporter, 5-FOA growth OD615, 2 d; analog-sensitive cbk1-as2 kinase mutant strain; inhibition, % at 50 µM; hit rate 1.8% among 190,000;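 active means inhibition above a set limit, 3 SD over mean compound inhibition, cut at about 8.4% in these data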;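 further: 0% = DMSO-only wells with no growth and 100% = 10 µM 1-NA-PP1 full growth; inhibition rescues growth on 5-FOA so higher OD means more RAM inhibition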
# Yeast lifespan up: yeast lifespan extension | S. cerevisiae growth with nicotinamide, OD615; deaD strain in restrictive glucose medium | inhibition of the nicotinamide effect, % at 10 µM | hit rate 0.68% among 130,000 | AID 775;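 active means inhibition above a set limit, placed 3 SD over the median of all compounds, cut at about 26% in these data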;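 further: 0% = nicotinamide-treated wells and 100% = cells grown without nicotinamide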
#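 assay system = DeaD-strain S. cerevisiae | buffer or medium = restrictive glucose medium | reagent = 1.5 mM nicotinamide | compound = 10 µM single point, 0.25% DMSO | incubation = 48 h compound exposure at 30 °C, humidified | signal = OD615 measurement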
# sdo1 growth: compounds rescuing growth of sdo1-depleted yeast, bone marrow failure model | hit rate 0.21% among 140,000 | S. cerevisiae sdo1-depleted JHY4D growth rescue, OD600 30 h; stronger effect = higher value; pdr5 snq2 efflux-pump mutant strain | z-score at 10 µM;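 active means z-score above 3 at both the 24 hr and the 30 hr optical density reads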;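 further: z-score against mean and SD of all compound wells on the same plate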
# RAM efflux-def: RAM network inhibitors in efflux-deficient yeast; shares compounds with RAM inhibit; S. cerevisiae efflux-deficient reporter strain, 5-FOA growth OD615, 2 days; max inhibition, %; 1,200 tested, under 10 active; call rule not given here;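 further: plate controls were vehicle for no effect and reference inhibitor for full effect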
# * = called active by the depositor; nt = not tested or not shown.
SMILES,BB579 growth dn,RAM inhibit,Yeast lifespan up,sdo1 growth,RAM efflux-def
O=C(Cn1cc(C(=O)c2ccco2)c2ccccc21)NC1CCCCC1,nt,12*,nt,nt,3
CCc1c(C)sc(NC(=S)NC(C)C2CCCO2)c1C(=O)OC (stereo not drawn),nt,2,nt,nt,nt
COc1ccc(N(CCCN2C(=O)c3cccc4cccc(c34)C2=O)C(=O)c2cccs2)cc1,-66,6,2,-0.71,nt
COc1ccc(C(=O)NCc2nnc(SCC(=O)N3CCc4ccccc43)n2C2CCCCC2)cc1,9,0,0,-0.26,nt
N#C/C(=C\c1cn(CCOc2ccccc2)c2ccccc12)C(=O)NCC1CCCO1 (stereo not drawn),-47,16*,-14,-2,3
COc1cccc(C(=O)Oc2ccccc2/C=C\C(=O)c2cc3ccccc3o2)c1,-34,16*,4,-0.96,8
O=C(CSc1cccs1)NCCc1ccccc1,11,0,-4,-0.28,nt
O=C(COC(=O)c1cccs1)Nc1ccccc1C(F)(F)F,nt,1,nt,nt,nt
CCOc1ccccc1NC(=S)NC(=O)CCCOc1ccc(Cl)cc1Cl,-88,12*,1,-1.3,2
N#C/C(=C\c1ccc(-c2ccc(S(=O)(=O)N3CCOCC3)cc2)o1)C(=O)NC1CC1,-55,13*,4,0.03,2
Cc1ccccc1OCC(O)Cn1c2ccccc2c2ccccc21 (stereo not drawn),-29,13*,-13,-1.3,6
CC(C)CC(=O)NC(=S)Nc1nc(-c2ccccc2)cs1,-6,13*,6,-0.35,2
CSc1ccccc1NC(=S)Nc1ccccc1C(F)(F)F,-18,2,-7,-0.03,nt
CCn1c(CCNC(=O)c2ccc(Cl)c(Cl)c2)nnc1SCCOc1ccc(OC)cc1,-40,16*,-3,-1.1,1
NNS(=O)(=O)c1ccc(Cc2ncc(C(F)(F)F)cc2Cl)s1,-41,0,-6,0.45,nt
COc1cccc(NC(=O)C2CC(=O)N(C)C(=Nc3cccc(F)c3)S2)c1 (stereo not drawn),-6,19*,-17,2.2,1
COc1ccc(N(CC(=O)Nc2ccc3c(c2)OCO3)S(=O)(=O)c2ccccc2)cc1,nt,4,nt,nt,nt
CC(=O)Nc1ccc(OCC(O)Cn2c3ccccc3c3ccccc32)c(C)c1 (stereo not drawn),-52,7,-3,-2.5,nt
Cc1sc2ncnc(Sc3nnnn3-c3ccc(Cl)cc3)c2c1C,-42,5,-15,-0.67,nt
O=C(COC(=O)c1cc[n+]([O-])cc1)NCCc1ccc(Cl)cc1Cl,nt,2,nt,nt,nt
CCOc1ccc(S(=O)(=O)Nc2nc3ccc(OC)cc3s2)cc1,-40,12*,3,0.28,3
CN1/C(=C\C=C2/C(=O)Oc3ccccc3C2=O)C(C)(C)c2ccccc21,-28,21*,3,-1.1,10
COC(=O)[C@H](Cc1ccccc1)NC(=O)[C@@]1(C)C[C@@H]1[C@@H](NC(=O)OCc1ccccc1)c1ccccc1,-49,13*,7,-0.18,5
COC(=O)c1ccc(CSc2nc(-c3ccco3)cc(C(F)(F)F)n2)o1,-36,18*,-16,-1.2,2
CC(C)(CNC(=S)NCCc1ccccc1)CNC(=S)NCCc1ccccc1,73*,15*,-5,-0.3,7
SMILES,BB579 growth dn,RAM inhibit,Yeast lifespan up,sdo1 growth,RAM efflux-def
COc1ccc(NC(=O)C23CC4CC(C2)CC(c2ccccc2)(C4)C3)c(OC)c1,-25,13*,0,-0.79,4
O=C(COc1ccccc1)Nc1ccccc1Oc1ccccc1,-17,2,2,-0.16,nt
CCOC(=O)C1CCN(S(=O)(=O)C(F)(F)c2nc3ccccc3s2)CC1,-33,3,-4,-1.3,1
CCOc1ccc(S(=O)(=O)N(CC(=O)NC2CCCCC2C)Cc2ccco2)cc1 (stereo not drawn),10,5,5,-0.45,nt
CCn1c(SCC(=O)Nc2oc(-c3ccccc3)c(-c3ccccc3)c2C#N)nnc1-c1ccncc1,-32,4,-12,-0.65,nt
COC(CNC(=O)CNC(=S)N(CCCN1CCOCC1)Cc1cccs1)OC,nt,0,nt,nt,nt
CC1CCCC(NC(=O)NC(=O)CCl)C1C (stereo not drawn),2,1,14,-0.75,nt

# Screening results from PubChem.
